Experimental findings from ChEMBL document CHEMBL4513216, “Probing the Open Global Health Chemical Diversity Library for Multistage-Active Starting Points for Next-Generation Antimalarials” (ACS Infect Dis, 2020) are described below.

Molecules are shown by their SMILES.

This data set in a line: Toxicity liver stage against HepG2, at 10uM. It counts as cell-based. The arrangement: test concentration 10 uM, cell line HepG2-A16-CD81EGFP. The note with it: human, HepG2-A16-CD81EGFP cells; read-out: INHIBITION
A digest of the protocol: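 Uninfected HepG2-A16-CD81EGFP cells, 3 × 10^3 per well, 1536-well, plated on prespotted compound at 10 μM final, parasite-free screening media added to match infected plates; puromycin 10 μM positive, DMSO 0.5% negative; run in parallel with 48 h PbLuc assay at 37 °C, 5% CO2; viability by CellTiter-Glo luminescence, normalized to controls.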
For `Cn1c(=O)c2c(n3ncnc13)NC(=O)CC2c1cccc(F)c1` (stereo not given), the cytotoxicity at 10 µM was 2.05%.
Take `N#Cc1ncn(CCS(=O)(=O)c2ccc(Br)cc2)n1`: the cytotoxicity at 10 µM is -17.2%.
As for `CC(C)(CNc1ccc(S(=O)(=O)C(F)F)cc1)N1CCOCC1`, the cytotoxicity at 10 µM worked out at 26.7%.
As to `O=S(=O)(Nc1cnc(N2CCOCC2)nc1)c1ccc(Cl)cc1`, the cytotoxicity at 10 µM was -5.82%.
In the case of `Cc1ccc(N2N=C(C(N)=O)S(=O)(=O)c3cccnc32)cc1` it was 4.28%; in that of `O=C(CCc1ccccc1)N1CCn2cc(CN3CCCC3)nc2C1`, -1.66%.
For the molecule `Cc1sc(NC(=O)CCC(=O)O)c(C(N)=O)c1-c1ccc(Cl)cc1Cl`, the cytotoxicity at 10 µM is 15.6%.
On to `CC(C)(C)C(=O)N1CCCC1c1nc(O)cc(-c2ccccn2)n1` (stereo not given), for which the cytotoxicity at 10 µM is -1.26%.
With `CN1CC(=O)N(c2cccnc2)Cc2c(NC3CC3)ncnc21`, the cytotoxicity at 10 µM is 5.28%.
In the case of `Cc1cc(C(=O)NCc2ccc(F)cc2)c2c(C3CCNC3)noc2n1` (stereo not given) it was 7.08%; in that of `O=C(c1ccc(Cl)cc1)N1CCC(N2CCOC2=O)CC1`, 7.72%; in that of `O=C(NCCN1CCOCC1)c1cnc(-c2ccccc2F)s1`, 0.277%.
In the case of `Cc1ccc(C(=O)NS(=O)(=O)Cc2ccc(F)cc2)cc1S(C)(=O)=O` it was -7.36%; in that of `Cc1ccc(C)c(CC(=O)NC2CCS(=O)(=O)CC2)c1`, -9.56%.
Take `CNS(=O)(=O)Cc1cccc(CNCc2ccsc2)c1`: the cytotoxicity at 10 µM stood at 11.7%.
Turning to `O=C(NCC(O)c1cccs1)c1sccc1OC(F)F` (stereo not given), the cytotoxicity at 10 µM was -2.45%.
In the case of `Cc1noc(NCc2cn(C)nc2-c2cccnc2)n1` it was 6.87%; in that of `CCCNC(=O)C(C)NC(=O)Nc1ccccc1SC(F)F` (stereo not given), 5.09%.
In the case of `Cc1cc(C(=O)NCC2CCC3(CC2)OCCO3)[nH]n1` it was -10.7%; in that of `CN(Cc1ccccc1)C(=O)CCS(=O)(=O)c1ccc2c(c1)OCCO2`, -7.08%.
Consider `c1cc(CN2CCc3cncnc3C2)c2c(c1)OCCO2`, for which the cytotoxicity at 10 µM was -3.67%.
As for `O=C1CCC(=O)N1CCOc1nc(-c2ccccc2Cl)no1`, the cytotoxicity at 10 µM worked out at 6.97%.
Turning to `CN(C)S(=O)(=O)c1cccc(CNc2cc(CO)ccc2Cl)c1`, the cytotoxicity at 10 µM is 5.36%.
For the molecule `Cc1ccc(C(=O)O)cc1S(=O)(=O)N(CC(C)O)c1ccccc1` (stereo not given), the cytotoxicity at 10 µM was 9.83%.
Consider `CC(C)Nc1ncccc1C(=O)NCc1cnc(N(C)C)n1C`, for which the cytotoxicity at 10 µM is -10.1%.
In the case of `CNC(=O)COc1cccc(CNC(=O)c2c(C)noc2C)c1`, the cytotoxicity at 10 µM is -4.93%.
Take `CNC(=O)C1CCCN(C(=O)OC)C1` (stereo not given): the cytotoxicity at 10 µM is -6.06%.
For `CCCN1CCC(N2CCN(c3cc(C)nc(COC)n3)CC2)CC1`, the cytotoxicity at 10 µM is -0.332%.
For `Cc1cc(CNC(C)Cn2cncn2)ccc1Br` (stereo not given), the cytotoxicity at 10 µM is 2.33%.
Take `CC(=O)N1CCC(C(=O)NC2CCc3nccn3C2)CC1` (stereo not given): the cytotoxicity at 10 µM is -13.4%.
Regarding `Cc1cc(NCc2ccc(S(N)(=O)=O)cc2)nc(C)n1`, the cytotoxicity at 10 µM was -2.08%.
Take `Cc1cc(C(C)(O)CNC(=O)OC(C)(C)C)c(C)o1` (stereo not given): the cytotoxicity at 10 µM amounted to 10.5%.
As for `COc1ccnc(N2CCCN(C(=O)CCc3cnn(C)c3)CC2)n1`, the cytotoxicity at 10 µM stood at 17.7%.
As to `Cc1ncc(CNCC(=O)NCC(F)(F)F)n1-c1ccccc1`, the cytotoxicity at 10 µM was determined as 5.57%.
Regarding `CCN1CC2(CC1=O)CN(C(C)=O)CCN(C(=O)NC)C2` (stereo not given), the cytotoxicity at 10 µM is -3.62%.
Consider `O=C1C[C@H]2[C@H](CCN2C(=O)c2ccno2)N1CC1CC1`, for which the cytotoxicity at 10 µM turned out to be 2.77%.
Turning to `Cn1cc(C2COC3(CCN(C(=O)c4ccn(C)n4)CC3)C2)cn1` (stereo not given), the cytotoxicity at 10 µM is -66.5%.
On to `CN(C)C(=O)NC1COC2(CCN(Cc3ccc(N(C)C)cc3)CC2)C1` (stereo not given), for which the cytotoxicity at 10 µM is -77%.
On to `O=C(NCCN1CCOCC1)C1=NOC2(CCN(Cc3nccs3)C2)C1` (stereo not given), for which the cytotoxicity at 10 µM was -79.3%.
Regarding `CN(Cc1ccco1)[C@@H]1CN(Cc2ccoc2)C[C@@H]2CCCO[C@@H]21`, the cytotoxicity at 10 µM is -1.6%.
Take `COCC(=O)NCc1cc(=O)n2c(n1)CN(Cc1ccsc1)CCC2`: the cytotoxicity at 10 µM is 0.281%.
Turning to `Cc1noc([C@H]2C[C@@H]3CCN(C(=O)C4CCOCC4)C[C@H]3O2)n1`, the cytotoxicity at 10 µM was 7.62%.
Next, `O=C(C1CCOC1)N1CCc2ncc(CNc3ccccn3)n2CC1` (stereo not given): 0.0499%; `c1ccc(-c2nc(CCNc3nnc(C4CCC4)o3)no2)cc1`: -3.37%.
On to `CCC(CO)N(Cc1cccs1)C(=O)Cc1ccncc1` (stereo not given), for which the cytotoxicity at 10 µM was -9.67%.
Consider `CN(Cc1n[nH]c2c1CCCC2)c1cc(N2CCOCC2)nc(N)n1`, for which the cytotoxicity at 10 µM was -7.7%.
As to `Cc1ccnn1CCC(=O)N(Cc1ccsc1)CC(C)C`, the cytotoxicity at 10 µM was -57.4%.
Consider `O=C(NCc1nc(C2CCCCC2)no1)C1CC(=O)N(C2CC2)C1` (stereo not given), for which the cytotoxicity at 10 µM was 1.5%.
On to `O=C(Nc1ccc(-c2ccccc2)cc1)N1C[C@@H]2CNC[C@]2(C(=O)O)C1`, for which the cytotoxicity at 10 µM was -44.7%.
As for `CN(C)CCN(C)c1ccc(-c2nc(COc3ccccc3)no2)cn1`, the cytotoxicity at 10 µM worked out at 4.35%.
Regarding `CCC[C@@H]1CN(Cc2nnc(-c3cccc(F)c3)o2)C[C@H]1NC(C)=O`, the cytotoxicity at 10 µM is 0.833%.
On to `CC(C)SCC(=O)NCc1cc2n(n1)CCCN(C1CCCCC1)C2`, for which the cytotoxicity at 10 µM is 2.37%.
Consider `CS(=O)(=O)c1cnc(CC2CC2)nc1C1CCCNC1` (stereo not given), for which the cytotoxicity at 10 µM was -33.5%.
Next, `CC[C@@H](CO)NC(=O)c1coc(COc2ccc3sc(C)nc3c2)n1`: 4.67%.
In the case of `Cc1cccc(C)c1NC(=O)c1cccc(CN2CCCC2C)c1` (stereo not given), the cytotoxicity at 10 µM was 4.73%.
On to `CC(C)NC(=O)[C@@H]1C[C@H](N)CN1C(=O)C1(c2ccc(Cl)cc2)CCC1`, for which the cytotoxicity at 10 µM amounted to 3.92%.
Take `Cc1[nH]nc(CCC(=O)NCC2CCCN(C3CCCC3)C2)c1C` (stereo not given): the cytotoxicity at 10 µM was -7.7%.
For the molecule `Cc1cc(C)cc(N2CCN(Cc3cccnc3)CC2=O)c1`, the cytotoxicity at 10 µM turned out to be 5.02%.
With `Cc1ccccc1OC(C(=O)N1CCC2(CC1)CN(C)C(=O)O2)C(C)C` (stereo not given), the cytotoxicity at 10 µM is -52.4%.
Take `Cc1ccnc(C(Nc2nccc(-c3ccc(C)nc3C)n2)C2CC2)c1` (stereo not given): the cytotoxicity at 10 µM is -1.89%.
In the case of `CC(=O)Nc1cccc(C(=O)N2CCc3c(nc(N(C)C)[nH]c3=O)C2)c1` it was 5.9%.
With `CSc1ccc(-n2ccnc2-c2cc3n(n2)CCNC3)cc1`, the cytotoxicity at 10 µM was -9.94%.
For the molecule `Cc1cc(C)nc(CN2CCOC(c3ccc(Cl)cc3)C2)n1` (stereo not given), the cytotoxicity at 10 µM was -2.43%.
For the molecule `C=C(C)CNCC1(O)CCCN(Cc2ccc(F)c(F)c2)C1=O` (stereo not given), the cytotoxicity at 10 µM is -1.12%.
In the case of `Cc1[nH]c(-c2ccccc2)nc1C(=O)N1CCC2(CCCO2)CC1` it was 2.8%; in that of `Cc1nn(C)cc1-c1ccnc(N2CCCN(CC(C)C)CC2)n1`, 4.26%; in that of `COc1ccc(SC(C)C(=O)N2CCC(C(N)=O)CC2)cc1` (stereo not given), 2.28%.
Take `CCCC1(NC(=O)C(c2ccccc2C)N(C)C)CC1` (stereo not given): the cytotoxicity at 10 µM is -40.4%.
As to `Cc1ccc2nc(CNCCCN3CCCC3)cc(O)c2c1`, the cytotoxicity at 10 µM was -49.6%.
As to `Cc1cc(-c2nn(C)c(Cl)c2CN2CCOCC(O)C2)no1` (stereo not given), the cytotoxicity at 10 µM was -14.8%.
Take `Cn1cc(CN2CC[C@@H]3[C@@H](CCC(=O)N3CCC3=CCCCC3)C2)cn1`: the cytotoxicity at 10 µM was -8.68%.
As for `c1ccc(-c2nc(CNC3CCc4ncnn4C3)no2)cc1` (stereo not given), the cytotoxicity at 10 µM was -4.16%.
As for `Cc1nccn1C1CCCN(C(=O)c2ccc(-n3cccn3)nc2)C1` (stereo not given), the cytotoxicity at 10 µM was -9.18%.
On to `Cc1occc1C(=O)N1CCCN(Cc2nccn2C(C)C)CC1`, for which the cytotoxicity at 10 µM was -9.24%.
As for `O=C(NCc1nn(-c2ccccc2)c2c1CCC2)NC1CCC(O)CC1` (stereo not given), the cytotoxicity at 10 µM was -7.75%.
Consider `CN(C(=O)Nc1ccncc1)C1CCN(c2ccccc2)C1=O` (stereo not given), for which the cytotoxicity at 10 µM was -10.1%.
`Cc1cc(C)n(C2CCCN(C(=O)CCNc3ncccn3)C2)n1` (stereo not given): the cytotoxicity at 10 µM is -2.53%.
On to `CN(C)CC1CN(CCOc2cccc(C#N)c2)CCO1` (stereo not given), for which the cytotoxicity at 10 µM is -9.63%.
Turning to `Cc1cn2c(n1)CCC(NC(=O)CCn1ccnn1)C2` (stereo not given), the cytotoxicity at 10 µM was -2.53%.
In the case of `CCC(=O)N1CCN(C(=O)CCn2cccn2)CC1` it was -2.6%.
In the case of `O=C(NCCNc1ncccn1)C1CCN(C(=O)C2CC2)CC1` it was -3.02%; in that of `Cc1nc(C)n(C2CCCN(C(=O)c3cnc[nH]3)C2)n1` (stereo not given), -5.04%; in that of `O=C(c1ccc(F)cc1Cl)N1CCC(Nc2cccnn2)CC1`, -8.08%.
With `c1csc(-c2noc(C3CCCNC3)n2)c1` (stereo not given), the cytotoxicity at 10 µM was -2.5%.
For `Cc1ccc(CN(CCCn2ccnc2)Cc2c[nH]cn2)s1`, the cytotoxicity at 10 µM was -4.99%.
Next, `COc1ccc(CN2CCO[C@H]3[C@H](Oc4ccccn4)CC[C@@H]32)cc1`: 21.5%; `Cc1cccc(CN2CCC3(CCN(Cc4ccccn4)C3)C2=O)c1` (stereo not given): 12%.
Take `O=C1CC[C@H]2[C@H](CCN2Cc2ccccn2)N1CC1CCOCC1`: the cytotoxicity at 10 µM came out at 3.59%.
As to `O[C@H]1CCN(Cc2ccoc2)[C@H]1Cc1cccnc1`, the cytotoxicity at 10 µM was determined as 2.36%.
`c1cncc(-c2nnn3c2COCC(CNCC2CCOCC2)C3)c1` (stereo not given): the cytotoxicity at 10 µM was -75.4%.
For the molecule `Cc1noc(C)c1CN1C[C@@H]2COC[C@@H](CC(=O)N3CCCCO3)[C@@H]2C1`, the cytotoxicity at 10 µM is -72.4%.
Consider `CNC(=O)c1cnc(C=Cc2cc(OC)c3c(c2)OCCO3)s1`, for which the cytotoxicity at 10 µM turned out to be 12.9%.
Regarding `CN1C[C@@H]2C[C@H](C(=O)Nc3cccnc3)[C@H](C1)O2`, the cytotoxicity at 10 µM is -71.1%.
Take `CCC=C(C)C(=O)NCCc1csc(N2CCCC2)n1`: the cytotoxicity at 10 µM came to 18.7%.
For the molecule `Cc1cc(C(=O)N2C[C@@H]3C(CN(C)CCc4ccccn4)[C@@H]3C2)c(C)o1` (stereo not given in full), the cytotoxicity at 10 µM is -50.1%.
